Source: ChEMBL document CHEMBL1157157, “N-Aroyl-3,5-bis(benzylidene)-4-piperidones: a novel class of antimycobacterial agents” (Bioorg Med Chem, 2008)
In brackets after ≈: the same amount, converted by molar mass. Activity calls are given as the source filed them. The rule behind the calls is not given here.

Tests used:
[1] = system: Mycobacterium tuberculosis; test: Antimycobacterial activity against Mycobacterium tuberculosis H37Rv by broth microdilution assay; assay type: functional
Outline: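 M. tuberculosis H37Rv (ATCC 27294) grown in BACTEC 12B medium, broth microdilution. MIC taken as the lowest concentration giving a 90% reduction in fluorescence relative to controls. Rifampin served as reference drug.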

[2] = Lipophilicity, log P of the compound; assay type: physicochemical; settings: octanol/water
Outline: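 log P calculated with ACD algorithm and database statistics; not measured experimentally.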

Mus musculus [3] = test: Neurotoxicity in mouse at 100 mg/kg after 0.5 hrs; assay type: toxicity, organism-based; parameters: dose 100 mg/kg; settings: in vivo
Outline: (§1)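 Mice dosed intraperitoneally at 30, 100 and 300 mg/kg; 1a and 1b given as hydrochloride salts. Observed 0.5 and 4 h after dosing. Value is number of animals showing neurological deficit over number dosed. Deaths also recorded.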

Mus musculus [4] = test: Neurotoxicity in mouse at 100 mg/kg after 4 hrs; assay type: toxicity, organism-based; parameters: dose 100 mg/kg; settings: in vivo; outline: as §1
Mus musculus [5] = test: Neurotoxicity in mouse at 300 mg/kg after 4 hrs; assay type: toxicity, organism-based; parameters: dose 300 mg/kg; settings: in vivo; outline: as §1
Mus musculus [6] = test: Neurotoxicity in mouse at 300 mg/kg after 0.5 hrs; assay type: toxicity, organism-based; parameters: dose 300 mg/kg; settings: in vivo; outline: as §1
[7] = system: Mycobacterium tuberculosis; test: Antimycobacterial activity against Mycobacterium tuberculosis H37Rv at 6.25 ug/ml by broth microdilution assay; assay type: functional
Outline: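 Single-concentration screen at 6.25 µg/mL against M. tuberculosis H37Rv (ATCC 27294), broth microdilution in BACTEC 12B medium. Read-out is % growth inhibition versus controls. At least 90% inhibition counted as active.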

Rattus norvegicus [8] = test: Neurotoxicity in rat at 50 mg/kg, po after 1 hr; assay type: toxicity, organism-based; parameters: dose 50 mg/kg, route oral; settings: in vivo
Outline: (§2)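 Rats dosed orally at 30 or 50 mg/kg and examined for neurotoxicity 0.25, 0.5, 1, 2 and 4 h after dosing. Four animals per group, with three rats at one 0.5 h time point.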

Rattus norvegicus [9] = test: Neurotoxicity in rat at 30 mg/kg, po after 2 hrs; assay type: toxicity, organism-based; parameters: dose 30 mg/kg, route oral; settings: in vivo; outline: as §2
Rattus norvegicus [10] = test: Neurotoxicity in rat at 30 mg/kg, po after 0.5 hrs; assay type: toxicity, organism-based; parameters: dose 30 mg/kg, route oral; settings: in vivo; outline: as §2
[11] = system: Mycobacterium tuberculosis; test: Antimycobacterial activity against Mycobacterium tuberculosis H37Rv at 12.5 ug/ml by broth microdilution assay; assay type: functional
Outline: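 Primary screen against M. tuberculosis H37Rv (ATCC 27294) at a single concentration of 12.5 µg/mL in BACTEC 12B medium by broth microdilution. Growth inhibition expressed as % relative to controls. Hydrochloride salt used where applicable.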

Liver [12] = test: Stimulation of respiration in rat liver mitochondria assessed as effect on swelling at 10 uM; assay type: functional
Outline: (§3)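 Rat liver mitochondria isolated by differential centrifugation (respiratory control ratio 5–7). Swelling of fresh mitochondria followed at 30 °C in 125 mM sucrose, 65 mM KCl, 10 mM Hepes, 5 mM potassium phosphate, 1 mM MgCl2, pH 7.2, with 5 mM succinate. Compounds tested at 5, 10 and 100 μM; DMSO solvent control.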

Liver [13] = test: Stimulation of respiration in rat liver mitochondria assessed as effect on swelling at 100 uM; assay type: functional; outline: as §3
Liver [14] = test: Stimulation of respiration in rat liver mitochondria assessed as effect on swelling at 5 uM; assay type: functional; outline: as §3
Rattus norvegicus [15] = test: Neurotoxicity in rat at 30 mg/kg, po after 0.25 hrs; assay type: toxicity, organism-based; parameters: dose 30 mg/kg, route oral; settings: in vivo; outline: as §2
Rattus norvegicus [16] = test: Neurotoxicity in rat at 30 mg/kg, po after 4 hrs; assay type: toxicity, organism-based; parameters: dose 30 mg/kg, route oral; settings: in vivo; outline: as §2

Row | SMILES | MIC [1] | logP [2] | Activity (Mus musculus [3]) | Activity (Mus musculus [4]) | Activity (Mus musculus [5]) | Activity (Mus musculus [6]) | inhibition at 6.25 µg/mL [7] | logP ([2]; read-out: logP) | other results
1 | CN(C)CCOc1ccc(C(=O)N2C/C(=C\c3ccc(Cl)cc3)C(=O)/C(=C/c3ccc(Cl)cc3)C2)cc1.Cl | 1.56 µg/mL | 7 | Non-toxic | Non-toxic | Non-toxic | Non-toxic | 100% | – | –
2 | Cc1ccc(/C=C2\CN(C(=O)c3ccc(OCCN(C)C)cc3)C/C(=C\c3ccc(C)cc3)C2=O)cc1.Cl | 3.13 µg/mL | 6.8 | – | Non-toxic | Non-toxic | Non-toxic | 100% | – | –
3 | CCN(CC)CCOc1ccc(C(=O)N2C/C(=C\c3ccccc3)C(=O)/C(=C/c3ccccc3)C2)cc1.Cl | – | 7 | – | Non-toxic | Non-toxic | – | 99% | – | Activity (Rattus norvegicus [8]): Non-toxic
4 | CCN(CC)CCOc1ccc(C(=O)N2C/C(=C\c3ccc(C)cc3)C(=O)/C(=C/c3ccc(C)cc3)C2)cc1.Cl | 3.13 µg/mL | 7.9 | Non-toxic | Non-toxic | Non-toxic | Non-toxic | 100% | – | –
5 | COc1ccc(C(=O)N2C/C(=C\c3ccc(Cl)cc3)C(=O)/C(=C/c3ccc(Cl)cc3)C2)cc1 | – | – | – | Non-toxic | Non-toxic | Non-toxic | 47% | 6 | –
6 | Cl.O=C1/C(=C/c2ccc(Cl)cc2)CN(C(=O)c2ccc(OCCN3CCOCC3)cc2)C/C1=C\c1ccc(Cl)cc1 | – | – | Non-toxic | Non-toxic | Non-toxic | Non-toxic | 0% | 6.4 | Activity (Rattus norvegicus [9]): Non-toxic
7 | CN(C)CCOc1ccc(C(=O)N2C/C(=C\c3ccc([N+](=O)[O-])cc3)C(=O)/C(=C/c3ccc([N+](=O)[O-])cc3)C2)cc1.Cl | – | – | Non-toxic | Non-toxic | – | – | 27% | 5.5 | Activity (Rattus norvegicus [10]): Non-toxic
8 | Cl.O=C1/C(=C/c2ccccc2)CN(C(=O)c2ccc(OCCN3CCOCC3)cc2)C/C1=C\c1ccccc1 | 6.25 µg/mL | – | Non-toxic | Non-toxic | Non-toxic | – | 100% | 5.4 | –
9 | Cl.O=C1/C(=C/c2ccc([N+](=O)[O-])cc2)CN(C(=O)c2ccc(OCCN3CCCCC3)cc2)C/C1=C\c1ccc([N+](=O)[O-])cc1 | 3.13 µg/mL | 6.6 | – | Non-toxic | – | – | 100% | – | –
10 | Cl.O=C1/C(=C/c2ccc(Cl)cc2)CNC/C1=C\c1ccc(Cl)cc1 | 6.25 µg/mL | 6.8 | Non-toxic | Non-toxic | Non-toxic | Non-toxic | – | – | inhibition at 12.5 µg/mL [11]: 99%
11 | CCN(CC)CCOc1ccc(C(=O)N2C/C(=C\c3ccc(Cl)cc3)C(=O)/C(=C/c3ccc(Cl)cc3)C2)cc1.Cl | – | 8 | Non-toxic | Non-toxic | Non-toxic | Non-toxic | 37% | – | –
12 | CN(C)CCOc1ccc(C(=O)N2C/C(=C\c3ccccc3)C(=O)/C(=C/c3ccccc3)C2)cc1.Cl | 1.56 µg/mL | 5.9 | Non-toxic | Non-toxic | Non-toxic | Non-toxic | 98% | – | Activity (Liver [12]): inactive; Activity (Liver [13]): inactive; Activity (Liver [14]): inactive; Activity (Rattus norvegicus [15]): Non-toxic
13 | O=C1/C(=C/c2ccccc2)CN(C(=O)c2ccccc2)C/C1=C\c1ccccc1 | – | – | – | – | – | – | 0% | 5.5 | –
14 | Cl.O=C1/C(=C/c2ccc([N+](=O)[O-])cc2)CN(C(=O)c2ccc(OCCN3CCOCC3)cc2)C/C1=C\c1ccc([N+](=O)[O-])cc1 | 6.25 µg/mL | – | Non-toxic | Non-toxic | Non-toxic | – | 100% | 5 | –
15 | CCN(CC)CCOc1ccc(C(=O)N2C/C(=C\c3ccc([N+](=O)[O-])cc3)C(=O)/C(=C/c3ccc([N+](=O)[O-])cc3)C2)cc1.Cl | – | 6.5 | – | – | – | – | 34% | – | –
16 | Cc1ccc(/C=C2\CN(C(=O)c3ccc(OCCN4CCCCC4)cc3)C/C(=C\c3ccc(C)cc3)C2=O)cc1.Cl | 3.13 µg/mL | 8 | – | Non-toxic | Non-toxic | Non-toxic | 100% | – | –
17 | CC[N+](C)(CC)CCOc1ccc(C(=O)N2C/C(=C\c3ccccc3)C(=O)/C(=C/c3ccccc3)C2)cc1.[I-] | – | – | Toxic | Toxic | Toxic | Toxic | 0% | 2.2 | –
18 | Cl.O=C1/C(=C/c2ccccc2)CNC/C1=C\c1ccccc1 | 3.13 µg/mL | 5.7 | Non-toxic | Non-toxic | Non-toxic | Non-toxic | – | – | inhibition at 12.5 µg/mL [11]: 99%
19 | O=C1/C(=C/c2ccc([N+](=O)[O-])cc2)CNC/C1=C\c1ccc([N+](=O)[O-])cc1 | 0.2 µg/mL (≈ 0.547 µM) | 5.3 | Non-toxic | Non-toxic | Non-toxic | Non-toxic | – | – | Activity (Liver [12]): inactive; Activity (Liver [13]): inactive; inhibition at 12.5 µg/mL [11]: 100%; Activity (Liver [14]): inactive
20 | Cc1ccc(/C=C2\CNC/C(=C\c3ccc(C)cc3)C2=O)cc1 | – | 6.6 | Non-toxic | Non-toxic | Non-toxic | Non-toxic | 0% | – | –
21 | CC[N+](C)(CC)CCOc1ccc(C(=O)N2C/C(=C\c3ccc(C)cc3)C(=O)/C(=C/c3ccc(C)cc3)C2)cc1.[I-] | – | – | Non-toxic | Non-toxic | Toxic | – | 81% | 3.1 | –
22 | Cl.O=C1/C(=C/c2ccccc2)CN(C(=O)c2ccc(OCCN3CCCCC3)cc2)C/C1=C\c1ccccc1 | 6.25 µg/mL | 7.1 | – | – | – | – | 100% | – | –
23 | Cc1ccc(/C=C2\CN(C(=O)c3ccc(OCCN4CCOCC4)cc3)C/C(=C\c3ccc(C)cc3)C2=O)cc1.Cl | 0.78 µg/mL | – | Non-toxic | Non-toxic | Non-toxic | Non-toxic | 100% | 6.3 | –
24 | CC[N+](C)(CC)CCOc1ccc(C(=O)N2C/C(=C\c3ccc([N+](=O)[O-])cc3)C(=O)/C(=C/c3ccc([N+](=O)[O-])cc3)C2)cc1.[I-] | – | – | – | – | Toxic | Toxic | 0% | 1.8 | Activity (Rattus norvegicus [16]): Non-toxic
25 | Cl.O=C1/C(=C/c2ccc(Cl)cc2)CN(C(=O)c2ccc(OCCN3CCCCC3)cc2)C/C1=C\c1ccc(Cl)cc1 | – | 8.1 | – | – | – | – | 86% | – | –
26 | CC[N+](C)(CC)CCOc1ccc(C(=O)N2C/C(=C\c3ccc(Cl)cc3)C(=O)/C(=C/c3ccc(Cl)cc3)C2)cc1.[I-] | – | – | Non-toxic | Non-toxic | Non-toxic | Non-toxic | 23% | 3.2 | –
27 | CCN(CC)CCOc1ccc(C(=O)O)cc1.Cl | – | – | Non-toxic | Non-toxic | Non-toxic | Non-toxic | 12% | 2.9 | –
28 | CO[C@H]1/C=C/O[C@@]2(C)Oc3c(C)c(O)c4c(O)c(c(/C=N/N5CCN(C)CC5)c(O)c4c3C2=O)NC(=O)/C(C)=C\C=C\[C@H](C)[C@H](O)[C@@H](C)[C@@H](O)[C@@H](C)[C@H](OC(C)=O)[C@@H]1C [RIFAMPIN] | 0.07 µg/mL (≈ 0.0851 µM) | – | – | – | – | – | – | – | –
